Experimental findings from ChEMBL document CHEMBL1123529, “Analogues of substance P. Peptides containing D-amino acid residues in various positions of substance P and displaying agonist or receptor selective antagonist effects” (1986) are described below.

Structures are written as SMILES.

Holding throughout (type): functional, tissue-based
For experiment [1], the target named is Substance-P receptor (Cavia porcellus) (UniProt P30547). The experiment is described as follows: Evaluated in vitro for percent agonist activity in guinea pig ileum (substance P receptor).
Substance-P receptor (Cavia porcellus), sequence (P30547 whole entry): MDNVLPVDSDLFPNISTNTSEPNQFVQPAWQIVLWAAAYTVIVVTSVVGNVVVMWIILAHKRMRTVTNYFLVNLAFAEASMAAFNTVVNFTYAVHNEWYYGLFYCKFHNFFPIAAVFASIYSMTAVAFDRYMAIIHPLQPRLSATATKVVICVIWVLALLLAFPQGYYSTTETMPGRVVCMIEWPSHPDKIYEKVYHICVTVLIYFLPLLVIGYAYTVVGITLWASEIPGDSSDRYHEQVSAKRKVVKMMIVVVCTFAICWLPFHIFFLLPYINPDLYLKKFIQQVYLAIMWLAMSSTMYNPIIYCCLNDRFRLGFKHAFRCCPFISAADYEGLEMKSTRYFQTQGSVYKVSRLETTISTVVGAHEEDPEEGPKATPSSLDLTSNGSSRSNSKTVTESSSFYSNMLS
For experiment [2] the target is unchanged. As to the kind of experiment: Antagonistic activity against Substance P receptor in guinea pig ileum at concentration of 100 uM. Summed up: (§1)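 Distal ileum from Dunkin-Hartley guinea pigs (300-350 g, both sexes) in a Krebs organ bath at 37 °C, gassed with 95% O2/5% CO2. Agonist (SP or SP(6-11)) dose-response curves run on a 3-min cycle with 1-min contact, with and without antagonist. Dose ratio = agonist EC50 with antagonist / EC50 alone. At least two preparations per compound; ratios below 2 taken as insignificant.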

For experiment [3] the target is unchanged. The experiment is described as follows: Antagonistic activity against Substance P(6-11) receptor in guinea pig ileum at concentration of 100 uM. The procedure, abridged:
as §1

For `COC(=O)[C@@H](CCSC)NC(=O)[C@H](CC(C)C)NC(=O)CNC(=O)[C@H](Cc1c[nH]c2ccccc12)NC(=O)[C@@H](Cc1c[nH]c2ccccc12)NC(=O)[C@H](CCC(N)=O)NC(=O)[C@H](CCC(N)=O)NC(=O)[C@@H]1CCCN1C(=O)[C@H](CCCCN)NC(=O)[C@@H]1CCCN1C(=O)[C@@H](N)CCCN=C(N)N`, the SP in experiment [1] is < 0.0001%. The Activity in experiment [2] and in experiment [3] was < 2 dose ratio in each case.
